Source: ChEMBL document CHEMBL3259728, “Design, synthesis and biological evaluation of some novel substituted quinazolines as antitumor agents” (2014)

How the values were obtained:
Format in all cases: functional
MDA-MB-468 [1] = assay: Growth inhibition of human MDA-MB-468 cells assessed as cell growth at 10^-6 M after 48 hrs by SRB assay; conditions: MDA-MB-468, 48 h, read-out: Activity
[2] = Cytotoxicity against human Hs578T cells after 48 hrs by SRB assay; conditions: Hs-578T
How it was run: (§1)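 NCI 60-cell-line panel of human tumour lines from nine cancer types. Continuous 48 h exposure at five 10-fold dilutions from 10^-4 to 10^-8 M, with 5-FU as positive control. SRB protein stain read spectrophotometrically at time zero, untreated control and each concentration. GI50, TGI and LC50 were derived from the [(Ti−Tz)/(C−Tz)]×100 growth relations, and out-of-range values are given as > or < the tested limits.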

[3] = Growth inhibition of human HOP92 cells assessed as cell growth at 10^-8 M after 48 hrs by SRB assay; conditions: HOP-92, 48 h, read-out: Activity
IGROV-1 [4] = assay: Growth inhibition of human IGROV1 cells assessed as cell growth at 10^-4 M after 48 hrs by SRB assay; conditions: IGROV-1, 48 h, read-out: Activity
[5] = Growth inhibition of human LOXIMVI cells assessed as cell growth at 10^-5 M after 48 hrs by SRB assay; conditions: LOX IMVI, read-out: Activity
MDA-MB-231 = assay: Cytotoxicity against human MDA-MB-231 cells after 48 hrs by SRB assay; conditions: MDA-MB-231, 48 h; how it was run: as §1
SN12C = assay: Cytotoxicity against human SN12C cells after 48 hrs by SRB assay; how it was run: as §1
RPMI-8226 = assay: Cytotoxicity against human RPMI8226 cells after 48 hrs by SRB assay; conditions: RPMI-8226, 48 h; how it was run: as §1
IGROV-1 [6] = assay: Growth inhibition of human IGROV1 cells assessed as cell growth at 10^-7 M after 48 hrs by SRB assay; conditions: IGROV-1, 48 h, read-out: Activity
RXF 393 = assay: Cytotoxicity against human RXF393 cells after 48 hrs by SRB assay; conditions: RXF 393, 48 h; how it was run: as §1
K562 = assay: Growth inhibition of human K562 cells assessed as cell growth at 10^-7 M after 48 hrs by SRB assay; conditions: K562, 48 h, read-out: Activity
MDA-MB-468 [7] = assay: Growth inhibition of human MDA-MB-468 cells assessed as cell growth at 10^-8 M after 48 hrs by SRB assay; conditions: MDA-MB-468, 48 h, read-out: Activity
[8] = Growth inhibition of human BT549 cells assessed as cell growth at 10^-5 M after 48 hrs by SRB assay; conditions: BT-549, 48 h, read-out: Activity
How it was run: (§2)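 Five-dose NCI panel protocol. Each dose (10^-4 to 10^-8 M, 10-fold steps) was given as 48 h continuous exposure, and protein was measured by SRB staining. Percentage growth at each level is [(Ti−Tz)/(C−Tz)]×100, where Tz is time-zero absorbance and C is untreated control.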

KM12 = assay: Growth inhibition of human KM12 cells assessed as cell growth at 10^-6 M after 48 hrs by SRB assay; conditions: KM12, 48 h, read-out: Activity
[9] = Growth inhibition of human SF539 cells assessed as cell growth at 10^-7 M after 48 hrs by SRB assay; conditions: SF-539, 48 h, read-out: Activity
NCI-H322M = assay: Growth inhibition of human NCI-H322M cells assessed as cell growth at 10^-7 M after 48 hrs by SRB assay; conditions: read-out: Activity
NCI-H226 = assay: Growth inhibition of human NCI-H226 cells assessed as cell growth at 10^-8 M after 48 hrs by SRB assay; conditions: NCI-H226, 48 h, read-out: Activity
[10] = Growth inhibition of human UACC62 cells assessed as cell growth at 10^-7 M after 48 hrs by SRB assay; conditions: UACC-62, 48 h, read-out: Activity
NCI-H23 = assay: Cytotoxicity against human NCI-H23 cells after 48 hrs by SRB assay; conditions: NCI-H23, 48 h; how it was run: as §1
COLO 205 = assay: Growth inhibition of human COLO205 cells assessed as cell growth at 10^-5 M after 48 hrs by SRB assay; conditions: COLO 205, 48 h, read-out: Activity; how it was run: as §2
[11] = Growth inhibition of human HCC2998 cells assessed as cell growth at 10^-7 M after 48 hrs by SRB assay; conditions: HCC 2998, 48 h, read-out: Activity
Malme-3M = assay: Growth inhibition of human MALME-3M cells assessed as cell growth at 10^-8 M after 48 hrs by SRB assay; conditions: read-out: Activity
SF-268 = assay: Growth inhibition of human SF268 cells assessed as cell growth at 10^-5 M after 48 hrs by SRB assay; conditions: SF-268, 48 h, read-out: Activity
[12] = Growth inhibition of human UO31 cells assessed as cell growth at 10^-5 M after 48 hrs by SRB assay; conditions: UO-31, 48 h, read-out: Activity
CAKI-1 = assay: Growth inhibition of human CAKI-1 cells assessed as cell growth at 10^-4 M after 48 hrs by SRB assay; conditions: CAKI-1, 48 h, read-out: Activity; how it was run: as §2
NCI-H460 = assay: Growth inhibition of human NCI-H460 cells assessed as cell growth at 10^-6 M after 48 hrs by SRB assay; conditions: NCI-H460, 48 h, read-out: Activity
U-251 = assay: Growth inhibition of human U251 cells assessed as cell growth at 10^-8 M after 48 hrs by SRB assay; conditions: U-251, 48 h, read-out: Activity
ACHN = assay: Growth inhibition of human ACHN cells assessed as cell growth at 10^-7 M after 48 hrs by SRB assay; conditions: read-out: Activity; how it was run: as §2
HOP-62 = assay: Growth inhibition of human HOP62 cells assessed as cell growth at 10^-7 M after 48 hrs by SRB assay; conditions: HOP-62, 48 h, read-out: Activity
[13] = read-out: LC50 (the source's name)
[14] = read-out: pLC50 (the source's name) (converted)

Q: With `Cc1ccc(-c2nc3ccc(Cl)cc3c(=O)n2/N=C/c2ccccc2)cc1` as the compound, how does the growth at 1 µM (MDA-MB-468 [1]) read?
A: 92%

Q: What about the GI50 ([2]; read-out: GI50) of the same compound?
A: 2.62 µM

Q: And the LC50 (concentration giving 50% net cell kill) ([2]; read-out: LC50)?
A: > 100 µM

Q: And the TGI ([2]; read-out: TGI)?
A: 17.2 µM

Q: And the GI50 ([2]; read-out: pGI50 (converted))?
A: 2.63 µM

Q: And the LC50 (concentration giving 50% net cell kill) ([2]; read-out: pLC50 (converted))?
A: > 100 µM

Q: What about the TGI ([2]; read-out: pTGI (converted)) of the same compound?
A: 17.4 µM

Q: And the growth at 0.01 µM [3]?
A: 93%

Q: And the growth at 100 µM (IGROV-1 [4])?
A: 25%

Q: What about the growth at 10 µM [5] of the same compound?
A: 63%

Q: And the GI50 (MDA-MB-231; read-out: GI50)?
A: 4.21 µM

Q: What about the LC50 (MDA-MB-231; read-out: LC50) of the same compound?
A: > 100 µM

Q: What about the TGI (MDA-MB-231; read-out: TGI) of the same compound?
A: > 100 µM

Q: And the GI50 (MDA-MB-231; read-out: pGI50 (converted))?
A: 4.17 µM

Q: What about the LC50 (MDA-MB-231; read-out: pLC50 (converted)) of the same compound?
A: > 100 µM

Q: What about the TGI (MDA-MB-231; read-out: pTGI) of the same compound?
A: > 100 µM

Q: And the GI50 (SN12C; read-out: GI50)?
A: 11.8 µM

Q: And the CC50 (SN12C; [13])?
A: > 100 µM

Q: What about the TGI (SN12C; read-out: TGI) of the same compound?
A: > 100 µM

Q: And the GI50 (SN12C; read-out: pGI50 (converted))?
A: 11.7 µM

Q: And the CC50 (SN12C; [14])?
A: > 100 µM

Q: What about the TGI (SN12C; read-out: pTGI) of the same compound?
A: > 100 µM

Q: What about the GI50 (RPMI-8226; read-out: GI50) of the same compound?
A: > 100 µM

Q: What about the CC50 (RPMI-8226; [13]) of the same compound?
A: > 100 µM

Q: What about the TGI (RPMI-8226; read-out: TGI) of the same compound?
A: > 100 µM

Q: And the GI50 (RPMI-8226; read-out: pGI50 (converted))?
A: > 100 µM

Q: And the CC50 (RPMI-8226; [14])?
A: > 100 µM

Q: What about the TGI (RPMI-8226; read-out: pTGI) of the same compound?
A: > 100 µM

Q: What about the growth at 0.1 µM (IGROV-1 [6]) of the same compound?
A: 78%

Q: And the GI50 (RXF 393; read-out: GI50)?
A: 6.46 µM

Q: And the CC50 (RXF 393; [13])?
A: > 100 µM

Q: And the TGI (RXF 393; read-out: TGI)?
A: > 100 µM

Q: What about the GI50 (RXF 393; read-out: pGI50 (converted)) of the same compound?
A: 6.46 µM

Q: What about the CC50 (RXF 393; [14]) of the same compound?
A: > 100 µM

Q: What about the TGI (RXF 393; read-out: pTGI) of the same compound?
A: > 100 µM

Q: And the growth at 0.1 µM (K562)?
A: 97%

Q: What about the growth at 0.01 µM (MDA-MB-468 [7]) of the same compound?
A: 91%

Q: And the growth at 10 µM [8]?
A: 90%

Q: And the growth at 1 µM (KM12)?
A: 91%

Q: What about the growth at 0.1 µM [9] of the same compound?
A: 97%

Q: What about the growth at 0.1 µM (NCI-H322M) of the same compound?
A: 76%

Q: And the growth at 0.01 µM (NCI-H226)?
A: 91%

Q: What about the growth at 0.1 µM [10] of the same compound?
A: 88%

Q: And the GI50 (NCI-H23; read-out: GI50)?
A: 100 µM

Q: What about the CC50 (NCI-H23; [13]) of the same compound?
A: > 100 µM

Q: What about the TGI (NCI-H23; read-out: TGI) of the same compound?
A: > 100 µM

Q: What about the GI50 (NCI-H23; read-out: pGI50 (converted)) of the same compound?
A: > 100 µM

Q: What about the CC50 (NCI-H23; [14]) of the same compound?
A: > 100 µM

Q: And the TGI (NCI-H23; read-out: pTGI)?
A: > 100 µM

Q: And the growth at 10 µM (COLO 205)?
A: 47%

Q: And the growth at 0.1 µM [11]?
A: 102%

Q: And the growth at 0.01 µM (Malme-3M)?
A: 92%

Q: And the growth at 10 µM (SF-268)?
A: 50%

Q: What about the growth at 10 µM [12] of the same compound?
A: 42%

Q: What about the growth at 100 µM (CAKI-1) of the same compound?
A: 32%

Q: What about the growth at 1 µM (NCI-H460) of the same compound?
A: 85%

Q: And the growth at 0.01 µM (U-251)?
A: 99%

Q: And the growth at 0.1 µM (ACHN)?
A: 88%

Q: And the growth at 0.1 µM (HOP-62)?
A: 89%
